From ChEMBL document CHEMBL1125814, “Folic acid analogues lacking the 2-carbon are substrates for folylpolyglutamate synthetase and inhibit cell growth” (J Med Chem, 1991)

How the values were obtained:
[1] = Relative maximal velocity (Vmax) as folylpolyglutamate synthetase substrate of the compound.; type: ADME
L1210 = assay: Compound was tested for inhibition of L1210 cell growth.; type: functional, cell-based; conditions: Mus musculus
In short: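 Exponentially growing L1210 mouse leukemia cells seeded at (2.0–2.5) × 10^4/mL in RPMI-1640 with 10% dialyzed fetal bovine serum. Compound added in phosphate-buffered saline. Incubated 72 h at 37 °C, 5% CO2, humidified. Cells counted with a Coulter counter. IC50 taken from 1 or 2 experiments.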

[2] = Ratio of relative Vmax to that of Km values.; type: ADME

SMILES: N#Cc1nc(CNc2ccc(C(=O)NC(CCC(=O)O)C(=O)O)cc2)cnc1N (stereo not given)
- Relative Vmax [1]: 1.06
- IC50 (L1210): 217 µM
- Ratio [2]: 0.7

SMILES: NC(=O)c1nc(CNc2ccc(C(=O)NC(CCC(=O)O)C(=O)O)cc2)cnc1N (stereo not given)
- Relative Vmax [1]: 0.99
- IC50 (L1210): 5.5 µM
- Ratio [2]: 1.52

SMILES: NC(=O)c1nc(CN(C=O)c2ccc(C(=O)NC(CCC(=O)O)C(=O)O)cc2)cnc1N (stereo not given)
- Relative Vmax [1]: 1.84
- IC50 (L1210): 85 µM
- Ratio [2]: 2.6

SMILES: Nc1nc(N)c2nc(CNc3ccc(C(=O)N[C@@H](CCC(=O)O)C(=O)O)cc3)cnc2n1 [AMINOPTERIN]
- Relative Vmax [1]: 1.59
- Ratio [2]: 10.1

SMILES: Nc1nc2ncc(CNc3ccc(C(=O)N[C@@H](CCC(=O)O)C(=O)O)cc3)nc2c(=O)[nH]1 [FOLIC ACID]
- Relative Vmax [1]: 1
- Ratio [2]: 1

SMILES: CN(Cc1cnc2nc(N)nc(N)c2n1)c1ccc(C(=O)N[C@@H](CCC(=O)O)C(=O)O)cc1 [METHOTREXATE]
- Relative Vmax [1]: 0.99
- Ratio [2]: 0.9
